In ChEMBL document CHEMBL4038328, “Structure-Guided Optimization of HIV Integrase Strand Transfer Inhibitors” (J Med Chem, 2017):

How the values were obtained:
[1] = test system: Human immunodeficiency virus 1; assay: Antiviral activity against VSV-G pseudotyped HIV1 harboring integrase T66I mutant infected in HOS cells pretreated […] for 3 hrs followed by viral infection measured after 48 hrs by luciferase reporter gene assay; format: functional, cell-based; details: Human immunodeficiency virus 1, HOS
How it was run: (§1)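 Single-round luciferase HIV-1 vector (pNLNgoMIVR−ΔLUC carrying WT or mutant IN) was pseudotyped with VSV-g by calcium phosphate co-transfection of 293 cells, and supernatant was harvested after 48 h. HOS cells were seeded at 4000/well in DMEM with 5% FBS and 5% newborn calf serum. They were pretreated 3 h at 37 °C with 5–0.0001 μM (11 serial dilutions), then infected for 48 h. Luminescence was normalized to untreated cells, and EC50 came from nonlinear regression.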

[2] = test system: Human immunodeficiency virus 1; assay: Selectivity ratio of EC50 for VSV-G pseudotyped HIV1 harboring integrase T66I mutant infected in HOS cells to EC50 for VSV-G pseudotyped HIV1 harboring wild-type integrase infected in HOS cells; format: functional
How it was run: (§2)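 Fold change is the EC50 against the mutant-IN vector divided by the EC50 against the WT-IN vector. Both come from the single-round luciferase infectivity assay in HOS cells, with a 3 h compound pretreatment followed by 48 h infection.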

[3] = test system: Human immunodeficiency virus 1; assay: Antiviral activity against VSV-G pseudotyped HIV1 harboring integrase R263K mutant infected in HOS cells pretreated […] for 3 hrs followed by viral infection measured after 48 hrs by luciferase reporter gene assay; format: functional, cell-based; details: Human immunodeficiency virus 1, HOS; how it was run: as §1
[4] = test system: Human immunodeficiency virus 1; assay: Selectivity ratio of EC50 for VSV-G pseudotyped HIV1 harboring integrase G140S/Q148H mutant infected in HOS cells to EC50 for VSV-G pseudotyped HIV1 harboring wild-type integrase infected in HOS cells; format: functional; how it was run: as §2
[5] = test system: Human immunodeficiency virus 1; assay: Selectivity ratio of EC50 for VSV-G pseudotyped HIV1 harboring integrase H51Y mutant infected in HOS cells to EC50 for VSV-G pseudotyped HIV1 harboring wild-type integrase infected in HOS cells; format: functional; how it was run: as §2
[6] = test system: Human immunodeficiency virus 1; assay: Antiviral activity against VSV-G pseudotyped HIV1 harboring integrase H51Y mutant infected in HOS cells pretreated […] for 3 hrs followed by viral infection measured after 48 hrs by luciferase reporter gene assay; format: functional, cell-based; details: Human immunodeficiency virus 1, HOS; how it was run: as §1
[7] = test system: Human immunodeficiency virus 1; assay: Antiviral activity against VSV-G pseudotyped HIV1 harboring integrase G140S/Q148H double mutant infected in HOS cells pretreated […] for 3 hrs followed by viral infection measured after 48 hrs by luciferase reporter gene assay; format: functional, cell-based; details: Human immunodeficiency virus 1, HOS; how it was run: as §1
[8] = test system: Human immunodeficiency virus 1; assay: Selectivity ratio of EC50 for VSV-G pseudotyped HIV1 harboring integrase E92Q mutant infected in HOS cells to EC50 for VSV-G pseudotyped HIV1 harboring wild-type integrase infected in HOS cells; format: functional; how it was run: as §2
[9] = test system: Human immunodeficiency virus 1; assay: Antiviral activity against VSV-G pseudotyped HIV1 harboring integrase E92Q mutant infected in HOS cells pretreated […] for 3 hrs followed by viral infection measured after 48 hrs by luciferase reporter gene assay; format: functional, cell-based; details: Human immunodeficiency virus 1, HOS; how it was run: as §1
[10] = test system: Human immunodeficiency virus 1; assay: Selectivity ratio of EC50 for VSV-G pseudotyped HIV1 harboring integrase H51Y/R263K double mutant infected in HOS cells to EC50 for VSV-G pseudotyped HIV1 harboring wild-type integrase infected in HOS cells; format: functional; how it was run: as §2
[11] = test system: Human immunodeficiency virus 1; assay: Selectivity ratio of EC50 for VSV-G pseudotyped HIV1 harboring integrase G118R mutant infected in HOS cells to EC50 for VSV-G pseudotyped HIV1 harboring wild-type integrase infected in HOS cells; format: functional; how it was run: as §2
[12] = test system: Human immunodeficiency virus 1; assay: Antiviral activity against VSV-G pseudotyped HIV1 harboring integrase G118R mutant infected in HOS cells pretreated […] for 3 hrs followed by viral infection measured after 48 hrs by luciferase reporter gene assay; format: functional, cell-based; details: Human immunodeficiency virus 1, HOS; how it was run: as §1
[13] = test system: Human immunodeficiency virus 1; assay: Selectivity ratio of EC50 for VSV-G pseudotyped HIV1 harboring integrase R263K mutant infected in HOS cells to EC50 for VSV-G pseudotyped HIV1 harboring wild-type integrase infected in HOS cells; format: functional; how it was run: as §2
[14] = test system: Human immunodeficiency virus 1; assay: Selectivity ratio of EC50 for VSV-G pseudotyped HIV1 harboring integrase N155H mutant infected in HOS cells to EC50 for VSV-G pseudotyped HIV1 harboring wild-type integrase infected in HOS cells; format: functional; how it was run: as §2
[15] = test system: Human immunodeficiency virus 1; assay: Antiviral activity against VSV-G pseudotyped HIV1 harboring integrase Y143R mutant infected in HOS cells pretreated […] for 3 hrs followed by viral infection measured after 48 hrs by luciferase reporter gene assay; format: functional, cell-based; details: Human immunodeficiency virus 1, HOS; how it was run: as §1
[16] = test system: Human immunodeficiency virus 1; assay: Antiviral activity against VSV-G pseudotyped HIV1 harboring wild-type integrase infected in HOS cells pretreated […] for 3 hrs followed by viral infection measured after 48 hrs by luciferase reporter gene assay; format: functional, cell-based; details: Human immunodeficiency virus 1, HOS; how it was run: as §1
[17] = test system: HOS; assay: Cytotoxicity against HOS cells assessed as reduction in cell viability after 48 hrs by ATPLite luminescence assay; format: cell-based; details: human, hos, 48 h
How it was run: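 HOS cells seeded at 4000 per well the day before, exposed to compounds over 250 to 0.05 μM at 37 °C for 48 h. ATP measured by luminescence after lysis and 20 min signal development at room temperature.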

[18] = test system: Human immunodeficiency virus 1; assay: Antiviral activity against VSV-G pseudotyped HIV1 harboring integrase N155H mutant infected in HOS cells pretreated […] for 3 hrs followed by viral infection measured after 48 hrs by luciferase reporter gene assay; format: functional, cell-based; details: Human immunodeficiency virus 1, HOS; how it was run: as §1
[19] = test system: Human immunodeficiency virus 1; assay: Antiviral activity against VSV-G pseudotyped HIV1 harboring integrase H51Y/R263K double mutant infected in HOS cells pretreated […] for 3 hrs followed by viral infection measured after 48 hrs by luciferase reporter gene assay; format: functional, cell-based; details: Human immunodeficiency virus 1, HOS; how it was run: as §1
[20] = test system: Human immunodeficiency virus 1; assay: Selectivity ratio of EC50 for VSV-G pseudotyped HIV1 harboring integrase Y143R mutant infected in HOS cells to EC50 for VSV-G pseudotyped HIV1 harboring wild-type integrase infected in HOS cells; format: functional; how it was run: as §2
[21] = test system: Human immunodeficiency virus 1; assay: Antiviral activity against VSV-G pseudotyped HIV1 harboring integrase Y143R mutant infected in HOS cells pretreated […] for 3 hrs followed by viral infection measured after 48 hrs by luciferase reporter gene assay relative to dolutegravir; format: functional
[22] = test system: Human immunodeficiency virus 1; assay: Antiviral activity against VSV-G pseudotyped HIV1 harboring integrase N155H mutant infected in HOS cells pretreated […] for 3 hrs followed by viral infection measured after 48 hrs by luciferase reporter gene assay relative to dolutegravir; format: functional
[23] = test system: Human immunodeficiency virus 1; assay: Antiviral activity against VSV-G pseudotyped HIV1 harboring integrase G118R mutant infected in HOS cells pretreated […] for 3 hrs followed by viral infection measured after 48 hrs by luciferase reporter gene assay relative to dolutegravir; format: functional
[24] = test system: Human immunodeficiency virus 1; assay: Antiviral activity against VSV-G pseudotyped HIV1 harboring wild-type integrase infected in HOS cells pretreated […] for 3 hrs followed by viral infection measured after 48 hrs by luciferase reporter gene assay relative to dolutegravir; format: functional
[25] = test system: Human immunodeficiency virus 1; assay: Antiviral activity against VSV-G pseudotyped HIV1 harboring integrase E92Q mutant infected in HOS cells pretreated […] for 3 hrs followed by viral infection measured after 48 hrs by luciferase reporter gene assay relative to dolutegravir; format: functional
[26] = Inhibition of HIV1 integrase 3' processing activity using 5'-end 32P labeled DNA substrate measured after 2 hrs by PAGE based phosphor imaging method; design: species or system Human immunodeficiency virus 1
How it was run: (§3)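 Gel-based assay, Mg2+ cofactor: 400 nM integrase with 20 nM DNA substrate 5′-32P-labeled on transferred strand in 50 mM MOPS pH 7.2, 7.5 mM MgCl2, 14 mM 2-mercaptoethanol, inhibitor or DMSO; 2 h at 37 °C. Stopped with formamide/SDS loading buffer; products resolved on 16% denaturing polyacrylamide gels, quantified by phosphorimaging.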

[27] = test system: Human immunodeficiency virus 1; assay: Antiviral activity against VSV-G pseudotyped HIV1 harboring integrase H51Y mutant infected in HOS cells pretreated […] for 3 hrs followed by viral infection measured after 48 hrs by luciferase reporter gene assay relative to dolutegravir; format: functional
[28] = test system: Human immunodeficiency virus 1; assay: Antiviral activity against VSV-G pseudotyped HIV1 harboring integrase G140S/Q148H double mutant infected in HOS cells pretreated […] for 3 hrs followed by viral infection measured after 48 hrs by luciferase reporter gene assay relative to dolutegravir; format: functional
[29] = Inhibition of HIV1 integrase strand transfer activity using 5'-end 32P labeled DNA substrate measured after 2 hrs by PAGE based phosphor imaging method; design: species or system Human immunodeficiency virus 1; how it was run: as §3
[30] = test system: Human immunodeficiency virus 1; assay: Antiviral activity against VSV-G pseudotyped HIV1 harboring integrase H51Y/R263K double mutant infected in HOS cells pretreated […] for 3 hrs followed by viral infection measured after 48 hrs by luciferase reporter gene assay relative to dolutegravir; format: functional
[31] = test system: Human immunodeficiency virus 1; assay: Antiviral activity against VSV-G pseudotyped HIV1 harboring integrase R263K mutant infected in HOS cells pretreated […] for 3 hrs followed by viral infection measured after 48 hrs by luciferase reporter gene assay relative to dolutegravir; format: functional
[32] = test system: Human immunodeficiency virus 1; assay: Antiviral activity against VSV-G pseudotyped HIV1 harboring integrase T66I mutant infected in HOS cells pretreated […] for 3 hrs followed by viral infection measured after 48 hrs by luciferase reporter gene assay relative to dolutegravir; format: functional

| Compound | EC50 [1] | Ratio EC50 [2] | EC50 [3] | Ratio EC50 [4] | Ratio EC50 [5] | EC50 [6] | EC50 [7] | Ratio EC50 [8] | EC50 [9] | Ratio EC50 [10] | Ratio EC50 [11] | EC50 [12] | Ratio EC50 [13] | Ratio EC50 [14] | EC50 [15] | EC50 [16] | CC50 [17] | EC50 [18] | EC50 [19] | Ratio EC50 [20] | also measured |
| --- | --- | --- | --- | --- | --- | --- | --- | --- | --- | --- | --- | --- | --- | --- | --- | --- | --- | --- | --- | --- | --- |
| CC(=O)OCCCCCc1cnc2c(c1)c(NCCO)c(C(=O)NCc1ccc(F)cc1F)c(=O)n2O | 1.2 nM | 0.2 | 3.6 nM | 1 | 1 | 7.4 nM | 5.3 nM | 0.7 | 3.8 nM | 3 | 3 | 15 nM | 0.7 | 2 | 4.1 nM | 5.3 nM | > 100000 nM | 10 nM | 15 nM | 0.8 |  |
| COC(=O)CCc1cnc2c(c1)c(N)c(C(=O)NCc1ccc(F)cc1F)c(=O)n2O | 0.53 nM | 0.8 | 0.5 nM | 8 | 0.9 | 0.63 nM | 5.3 nM | 3 | 2 nM | 3 | 7 | 4.8 nM | 0.7 | 3 | 0.67 nM | 0.67 nM | > 250000 nM |  | 2.4 nM | 1 | fold change (FC) [21]: 0.16; fold change (FC) [22]: 0.64; fold change (FC) [23]: 0.37; fold change (FC) [24]: 0.42; fold change (FC) [25]: 0.87; IC50 [26]: 2900 nM; fold change (FC) [27]: 0.2; fold change (FC) [28]: 0.91; IC50 [29]: 3.1 nM; fold change (FC) [30]: 0.15; fold change (FC) [31]: 0.05; fold change (FC) [32]: 0.59 |
| CC(=O)OCCCc1cnc2c(c1)c(N)c(C(=O)NCc1ccc(F)cc1F)c(=O)n2O | 0.75 nM | 0.5 | 1.8 nM | 9 | 0.6 | 0.8 nM | 13 nM | 1 | 1.2 nM | 3 | 4 | 5.9 nM | 1 | 4 | 2.9 nM | 1.4 nM | > 250000 nM | 5.4 nM | 3.9 nM | 2 | IC50 [26]: 14300 nM; IC50 [29]: 10 nM |
| O=C(NCc1ccc(F)cc1F)c1c(NCCO)c2cc(CCCCCO)cnc2n(O)c1=O | 1.9 nM | 0.1 | 18 nM | 1 | 0.8 | 11 nM | 16 nM | 0.5 | 6.5 nM | 2 | 2 | 24 nM | 1 | 1 | 12 nM | 13 nM | > 250000 nM | 15 nM | 31 nM | 0.9 | IC50 [26]: 4000 nM; IC50 [29]: 2.5 nM |
| COC(=O)CCc1cnc2c(c1)c(NCCO)c(C(=O)NCc1ccc(F)cc1F)c(=O)n2O | 0.62 nM | 0.2 | 6.5 nM | 4 | 2 | 6.9 nM | 16 nM | 0.7 | 2.7 nM | 0.9 | 1 | 4.8 nM | 2 | 1 | 3.8 nM | 4.1 nM | > 250000 nM | 3.9 nM | 2.5 nM | 0.9 | IC50 [26]: 3200 nM; IC50 [29]: 3.1 nM |
